This passage reports IC50 and solubility results from ChEMBL document CHEMBL1165969, “Synthesis and cytotoxicity of novel indirubin-5-carboxamides” (Bioorg Med Chem, 2010).

A short description of series [1]: Antiproliferative activity against human LXFL 529L cells after 3 days by sulforhodamine B assay. Format: functional, cell-based. The procedure, abridged:
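Cells kept at 37 °C in humidified 5% CO2 in RPMI 1640 with 10% heat-inactivated FBS, penicillin (100 units/mL) and streptomycin, and checked for mycoplasma. Seeded, grown 24 h, then exposed to drug for 3 days in serum-containing medium. Fixed with 50% TCA solution for 1 h at 4 °C, stained with 0.4% SRB, dye eluted in 10 mM Tris pH 10.5, read at 570 nm. Growth expressed as % T/C; IC50 derived.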

Series [2] in a line: Solubility in water by spectrophotometry. The format is physicochemical.

Converted amounts (≈) assume the structure as drawn.

As a reminder, the IC50 is the concentration at which inhibition is half-maximal. The solubility is the concentration that dissolves in the medium under given conditions. Lower therefore signals a poorly soluble substance.

As to `O=C1Nc2ccc(C(=O)N(CCO)CCO)cc2/C1=C1/Nc2ccccc2/C1=N\O`, the IC50 in series [1] (Homo sapiens, LXFL 529L, 72 h) came to 5.9 µM. For the same molecule, the concentration in solution in series [2] (solubility) came to 523 µg/mL (≈ 1280 µM). In turn, `O=C1Nc2ccccc2/C1=C1/Nc2ccccc2C1=O` [INDIRUBIN] yielded an IC50 in series [1] (Homo sapiens, LXFL 529L, 72 h) of 10 µM. In other words, the double-digit micromolar range.

For the molecule `CN(C)CCN(C)C(=O)c1ccc2c(c1)/C(=C1/Nc3ccccc3C1=O)C(=O)N2`, the IC50 in series [1] (Homo sapiens, LXFL 529L, 72 h) was found to be 5.4 µM. Besides, in series [2], the solubility was found to be 35.4 µg/mL (≈ 90.7 µM). Taken in the same sequence, the figures for `O=C1Nc2ccc(C(=O)N3CCNCC3)cc2/C1=C1/Nc2ccccc2C1=O` were 3.2 µM and 4.2 µg/mL (≈ 11.2 µM). Taken in the same sequence, the figures for `CN1CCN(c2ccc(NC(=O)c3ccc4c(c3)/C(=C3/Nc5ccccc5/C3=N\O)C(=O)N4)cc2)CC1` were 4.2 µM and 1600 µg/mL (≈ 3240 µM).

As to `CN1CCN(C(=O)c2ccc3c(c2)/C(=C2/Nc4ccccc4C2=O)C(=O)N3)CC1`, in series [1] (Homo sapiens, LXFL 529L, 72 h), inhibition was half-maximal at 3.9 µM (IC50). In series [2], the solubility was determined as 1000 µg/mL (≈ 2570 µM).

As for `CN1CCN(CCNC(=O)c2ccc3c(c2)/C(=C2/Nc4ccccc4C2=O)C(=O)N3)CC1`, in series [1] (Homo sapiens, LXFL 529L, 72 h), the concentration for half-maximal inhibition (IC50) turned out to be 7.8 µM. The same molecule yielded a solubility in series [2] of 700 µg/mL (≈ 1620 µM). With `COS(=O)(=O)[O-].C[N+]1(C)CCN(C(=O)c2ccc3c(c2)/C(=C2/Nc4ccccc4C2=O)C(=O)N3)CC1`, in series [1] (lxfl 529l), the IC50 worked out at 3.5 µM. In series [2], the solubility is 60000 µg/mL. Turning to `C[N+]1(C)CCN(C(=O)c2ccc3c(c2)/C(=C2/Nc4ccccc4C2=O)C(=O)N3)CC1.[I-]`, the IC50 in series [1] (Homo sapiens, LXFL 529L, 72 h) came to 2.5 µM. In series [2], this molecule had a solubility of 2450 µg/mL. In series [1] (Homo sapiens, LXFL 529L, 72 h), `O=C1Nc2ccc(C(=O)Nc3cccnc3)cc2/C1=C1/Nc2ccccc2C1=O` yielded an IC50 of more than 10 µM. The same molecule showed a solubility in series [2] of 55.5 µg/mL (≈ 145 µM). The corresponding values for `CN(CC[N+](C)(C)C)C(=O)c1ccc2c(c1)/C(=C1/Nc3ccccc3C1=O)C(=O)N2.[I-]` are 5.7 µM and 1600 µg/mL. As for `CN(C)CCN(C)C(=O)c1ccc2c(c1)/C(=C1/Nc3ccccc3/C1=N\OCCO[C@@H]1O[C@H](CO)[C@@H](O)[C@H](O)[C@H]1O)C(=O)N2`, the IC50 in series [1] (Homo sapiens, LXFL 529L, 72 h) was more than 10 µM. The molecule also came in with a solubility in series [2] of more than 380 µg/mL. In series [1] (Homo sapiens, LXFL 529L, 72 h), `O=C1Nc2ccc(C(=O)O)cc2/C1=C1/Nc2ccccc2C1=O` yielded an IC50 of 7 µM. The solubility in series [2] stood at 41 µg/mL (≈ 134 µM).

In series [1] (Homo sapiens, LXFL 529L, 72 h), `O=C1Nc2ccc(C(=O)NCCO)cc2/C1=C1/Nc2ccccc2/C1=N\O` displayed an IC50 of 4.5 µM. Further, the concentration in solution in series [2] (solubility) came to 179 µg/mL (≈ 491 µM).

Turning to `COc1ccc2c(c1)/C(=C1/Nc3ccccc3/C1=N\OCCO[C@@H]1O[C@H](CO)[C@@H](O)[C@H](O)[C@H]1O)C(=O)N2`, the IC50 in series [1] (Homo sapiens, LXFL 529L, 72 h) was 0.5 µM. Besides, the concentration in solution in series [2] (solubility) was 42 µg/mL (≈ 81.8 µM). The corresponding values for `CN(C)CCNC(=O)c1ccc2c(c1)/C(=C1/Nc3ccccc3C1=O)C(=O)N2` are 2.3 µM and 13 µg/mL (≈ 34.5 µM). Molecule `CN(C)CCN(C)C(=O)c1ccc2c(c1)/C(=C1/Nc3ccccc3/C1=N\O)C(=O)N2` displayed an IC50 in series [1] (Homo sapiens, LXFL 529L, 72 h) of 2.2 µM. In series [2], this molecule registered a solubility of 6400 µg/mL (≈ 15800 µM). In series [1] (Homo sapiens, LXFL 529L, 72 h), `O=C1Nc2ccc(C(=O)N(CCO)CCO)cc2/C1=C1/Nc2ccccc2C1=O` yielded an IC50 of 4.7 µM. Moreover, the solubility in series [2] was determined as 6.8 µg/mL (≈ 17.3 µM). Taken in the same sequence, the figures for `O=C1Nc2ccc(C(=O)NC[C@H](O)[C@@H](O)[C@H](O)[C@H](O)CO)cc2/C1=C1/Nc2ccccc2C1=O` were more than 30 µM and 21.6 µg/mL (≈ 46 µM). On to `CN(C)c1ccc(NC(=O)c2ccc3c(c2)/C(=C2/Nc4ccccc4C2=O)C(=O)N3)cc1`, for which the IC50 in series [1] (Homo sapiens, LXFL 529L, 72 h) is 1.2 µM. Moreover, the solubility in series [2] stood at 580 µg/mL (≈ 1370 µM). In turn, `COS(=O)(=O)[O-].C[N+](C)(C)CCNC(=O)c1ccc2c(c1)/C(=C1/Nc3ccccc3C1=O)C(=O)N2` yielded an IC50 in series [1] (Homo sapiens, LXFL 529L, 72 h) of 8.6 µM. Also, in series [2], the solubility came to 53000 µg/mL.

Take `O=C1Nc2ccc(C(=O)N(CCO)CCO)cc2/C1=C1/Nc2ccccc2/C1=N\OCC(O)CO` (configuration not stated): the IC50 in series [1] (Homo sapiens, LXFL 529L, 72 h) came out at 43 µM. Besides, the concentration in solution in series [2] (solubility) was 21 µg/mL (≈ 43.5 µM). On to `CN1CCN(CCNC(=O)c2ccc3c(c2)/C(=C2/Nc4ccccc4C2=O)C(=O)N3)CC1.Cl`, for which, in series [1] (lxfl 529l), half-maximal inhibition (IC50) was put at 6 µM. Also, the solubility in series [2] is more than 2000 µg/mL. `O=C1Nc2ccc(C(=O)NCCO)cc2/C1=C1/Nc2ccccc2C1=O` displayed an IC50 in series [1] (Homo sapiens, LXFL 529L, 72 h) of 9.2 µM. In series [2], this molecule yielded a solubility of 9.5 µg/mL (≈ 27.2 µM).
